Assays:
[1] = target: Glutamate receptor ionotropic, AMPA (Rattus norvegicus, UniProt P19491+P19492+P19493+P19490); experiment: (§1) Antagonist activity on AMPA receptor expressed on rat motoneurons by its ability to reduce the fast component dorsal root evoked ventral root potential (fDR-VRP); assay type: functional
[2] = target: Glutamate receptor ionotropic, kainate 2 (Rattus norvegicus, UniProt P42260); experiment: (§2) Displacement of [3H]kainate from rat GLUK6 receptor expressed in HEK293 cells; assay type: cell-based
[3] = target: T1, Glutamate receptor ionotropic, AMPA (Rattus norvegicus, UniProt P19490+P19491+P19492+P19493); experiment: Displacement of [3H](S)-5-fluorowillardiine from AMPA receptor in rat brain membrane; assay type: cell membranes
[4] = target: Glutamate receptor ionotropic, kainate (Rattus norvegicus); experiment: Displacement of [3H]SYM2081 from kainate receptor in rat brain membrane
[5] = target: T1, Glutamate receptor ionotropic, AMPA; experiment: as §1; assay type: functional
[6] = target: Glutamate receptor ionotropic, kainate 1 (Rattus norvegicus, UniProt P22756); experiment: Antagonism on GLUK5 containing kainate induced depolarization of isolated neonatal rat dorsal root C-fibers; assay type: functional
[7] = target: Glutamate receptor ionotropic, kainate 1 (Rattus norvegicus) (UniProt P22756); experiment: Percentage depression of GLUK5 containing kainate induced depolarization on isolated neonatal rat dorsal root C-fibers at 200 uM; assay type: functional
[8] = target: Glutamate receptor ionotropic, kainate 2 (Rattus norvegicus) (UniProt P42260); experiment: as §2; assay type: cell-based
[9] = target: Glutamate receptor ionotropic, kainate 1 (Homo sapiens) (UniProt P39086); experiment: Inhibitory effect on glutamate-induced calcium influx at homomeric human GLUK5 receptor expressed in HEK293 cells; assay type: functional, cell-based
In short: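 HEK293 cells stably expressing human GLUK5(Q), calcium fluorescence assay (FLIPR) in presence of concanavalin A. Antagonist added alone first, then with 100 µM glutamate. Curves fitted with slope fixed at 1; Kb from IC50 via Cheng-Prusoff using glutamate EC50 determined in same plate.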

[10] = Inhibitory effect on glutamate-induced calcium influx at homomeric human GLUK5/GLUK2 receptor clone expressed in HEK293 cells; assay type: functional
In short: (§3)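 HEK293 lines stably coexpressing human GLUK5 with GLUK2 or GLUK6 (GLUK5(R)/GLUK6(Q)), FLIPR calcium assay with concanavalin A present. Antagonist given alone at first addition, then with 100 µM glutamate at second. Curves fit with slope 1, top/bottom fixed at 100%/0%. Kb = IC50/(1+[Glu]/EC50 Glu), glutamate EC50 from curves on same plate.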

[11] = Inhibitory effect on glutamate-induced calcium influx at homomeric human GLUK5/GLUK6 receptor clone expressed in HEK293 cells; assay type: functional; in short: as §3

Sequence of Glutamate receptor ionotropic, kainate 1 (P22756 whole entry): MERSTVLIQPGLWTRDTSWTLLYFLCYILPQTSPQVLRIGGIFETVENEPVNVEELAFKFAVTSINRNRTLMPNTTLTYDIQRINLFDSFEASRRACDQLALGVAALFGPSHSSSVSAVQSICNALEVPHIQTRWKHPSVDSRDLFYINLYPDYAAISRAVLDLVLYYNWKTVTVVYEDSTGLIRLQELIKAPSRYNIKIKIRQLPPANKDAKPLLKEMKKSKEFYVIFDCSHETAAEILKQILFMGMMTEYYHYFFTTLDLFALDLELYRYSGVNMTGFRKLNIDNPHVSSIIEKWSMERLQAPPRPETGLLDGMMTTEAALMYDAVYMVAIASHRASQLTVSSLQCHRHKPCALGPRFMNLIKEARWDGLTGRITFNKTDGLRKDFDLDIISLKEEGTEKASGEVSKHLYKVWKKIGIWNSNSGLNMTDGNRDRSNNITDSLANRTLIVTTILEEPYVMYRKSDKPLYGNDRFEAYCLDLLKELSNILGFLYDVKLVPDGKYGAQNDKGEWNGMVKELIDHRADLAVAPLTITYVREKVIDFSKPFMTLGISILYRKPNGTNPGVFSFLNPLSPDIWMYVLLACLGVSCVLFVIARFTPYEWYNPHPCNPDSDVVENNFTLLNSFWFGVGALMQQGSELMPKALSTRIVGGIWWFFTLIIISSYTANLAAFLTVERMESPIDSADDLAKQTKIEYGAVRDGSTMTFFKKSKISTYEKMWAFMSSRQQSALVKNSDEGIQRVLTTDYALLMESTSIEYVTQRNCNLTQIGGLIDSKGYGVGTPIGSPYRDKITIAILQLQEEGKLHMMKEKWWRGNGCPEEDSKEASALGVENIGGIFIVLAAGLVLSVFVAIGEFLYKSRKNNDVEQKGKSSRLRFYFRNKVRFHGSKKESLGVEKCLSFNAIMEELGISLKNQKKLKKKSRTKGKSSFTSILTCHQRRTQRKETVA
Sequence of Glutamate receptor ionotropic, kainate 2 (P42260 whole entry): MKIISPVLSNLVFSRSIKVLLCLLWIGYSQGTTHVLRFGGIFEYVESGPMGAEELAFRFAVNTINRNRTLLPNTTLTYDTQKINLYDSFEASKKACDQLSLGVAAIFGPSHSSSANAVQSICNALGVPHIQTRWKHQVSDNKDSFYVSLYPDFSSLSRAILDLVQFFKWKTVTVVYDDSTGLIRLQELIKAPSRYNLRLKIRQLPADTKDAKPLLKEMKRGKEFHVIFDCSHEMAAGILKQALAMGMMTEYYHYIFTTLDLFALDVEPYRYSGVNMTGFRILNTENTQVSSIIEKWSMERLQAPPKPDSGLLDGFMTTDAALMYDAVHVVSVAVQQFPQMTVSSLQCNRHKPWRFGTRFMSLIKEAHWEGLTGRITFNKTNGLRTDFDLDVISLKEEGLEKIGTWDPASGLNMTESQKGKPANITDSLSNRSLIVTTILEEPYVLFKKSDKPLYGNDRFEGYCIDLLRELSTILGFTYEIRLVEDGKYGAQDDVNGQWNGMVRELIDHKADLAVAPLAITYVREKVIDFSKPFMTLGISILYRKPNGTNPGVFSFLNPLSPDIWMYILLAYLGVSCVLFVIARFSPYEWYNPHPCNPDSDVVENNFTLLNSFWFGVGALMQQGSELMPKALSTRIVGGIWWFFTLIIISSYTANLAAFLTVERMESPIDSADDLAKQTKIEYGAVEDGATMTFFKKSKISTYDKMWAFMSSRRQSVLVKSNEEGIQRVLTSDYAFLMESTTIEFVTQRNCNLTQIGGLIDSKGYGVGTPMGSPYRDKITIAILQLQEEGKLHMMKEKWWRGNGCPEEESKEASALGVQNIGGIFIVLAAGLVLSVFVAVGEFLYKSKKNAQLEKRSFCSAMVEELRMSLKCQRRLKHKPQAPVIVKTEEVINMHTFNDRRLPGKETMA
Sequence of Glutamate receptor ionotropic, kainate 1 (Rattus norvegicus) (P22756 whole entry): as the sequence (P22756 whole entry) above
Sequence of Glutamate receptor ionotropic, kainate 2 (Rattus norvegicus) (P42260 whole entry): as the sequence (P42260 whole entry) above
Sequence of Glutamate receptor ionotropic, kainate 1 (Homo sapiens) (P39086 whole entry): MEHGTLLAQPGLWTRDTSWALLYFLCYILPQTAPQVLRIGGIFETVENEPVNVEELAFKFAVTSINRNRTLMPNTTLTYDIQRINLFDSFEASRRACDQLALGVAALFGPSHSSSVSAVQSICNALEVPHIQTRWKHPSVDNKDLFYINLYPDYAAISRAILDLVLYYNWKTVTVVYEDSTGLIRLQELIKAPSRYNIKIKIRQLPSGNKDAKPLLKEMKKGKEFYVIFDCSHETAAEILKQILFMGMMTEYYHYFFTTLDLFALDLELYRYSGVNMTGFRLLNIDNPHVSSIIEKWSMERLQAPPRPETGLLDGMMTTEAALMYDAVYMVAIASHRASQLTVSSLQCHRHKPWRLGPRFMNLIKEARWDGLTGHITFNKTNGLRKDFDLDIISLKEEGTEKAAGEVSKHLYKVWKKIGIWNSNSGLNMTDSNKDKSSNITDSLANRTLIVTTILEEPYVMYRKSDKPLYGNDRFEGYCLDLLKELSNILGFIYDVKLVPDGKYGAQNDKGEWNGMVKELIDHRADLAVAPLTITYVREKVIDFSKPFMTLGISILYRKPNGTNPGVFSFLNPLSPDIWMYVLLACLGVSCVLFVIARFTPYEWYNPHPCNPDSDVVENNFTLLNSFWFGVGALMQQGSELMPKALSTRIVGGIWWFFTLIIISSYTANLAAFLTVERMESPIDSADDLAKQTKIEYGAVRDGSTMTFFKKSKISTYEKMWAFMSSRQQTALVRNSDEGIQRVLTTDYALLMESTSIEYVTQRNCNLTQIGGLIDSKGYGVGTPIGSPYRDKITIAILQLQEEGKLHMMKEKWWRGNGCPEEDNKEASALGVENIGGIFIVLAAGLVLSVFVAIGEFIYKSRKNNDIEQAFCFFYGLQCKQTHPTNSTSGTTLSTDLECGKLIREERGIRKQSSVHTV

Cn1c(=O)ccn(C[C@H](N)C(=O)O)c1=O
IC50 [1]: Agonist
Ki [2]: > 100 µM

N[C@@H](Cn1c(=O)ccn(CC(=O)O)c1=O)C(=O)O
Ki [3]: > 1000 µM
Ki [2]: > 100 µM
Ki [4]: > 500 µM

N[C@@H](Cn1cc(I)c(=O)n(Cc2ccccc2C(=O)O)c1=O)C(=O)O
IC50 [5]: 74.1 µM
Kd [6]: 0.209 µM
Ki [2]: > 100 µM

N[C@H](Cn1ccc(=O)n(CCC(=O)O)c1=O)C(=O)O
Activity [7]: 13.2%
Ki [2]: > 100 µM

N[C@@H](Cn1ccc(=O)n(CCCC(=O)O)c1=O)C(=O)O
IC50 [5]: 136 µM
Kd [6]: 60.5 µM
Ki [3]: 17.8 µM
Ki [2]: > 1000 µM
Ki [4]: 96.2 µM

N#Cc1cc2c(cc1[N+](=O)[O-])=NC(=O)C(=O)N=2
Kd [6]: 1.66 µM
Ki [2]: 1.05 µM

N[C@H](Cn1ccc(=O)n(Cc2ccccc2C(=O)O)c1=O)C(=O)O
IC50 [5]: > 100 µM
Kd [6]: > 100 µM
Ki [2]: > 1000 µM

N[C@@H](Cn1ccc(=O)n(CCC(=O)O)c1=O)C(=O)O
Kd [6]: 73.1 µM
Ki [2]: > 100 µM

N[C@@H](Cn1ccc(=O)n(Cc2ccccc2C(=O)O)c1=O)C(=O)O
IC50 [5]: 106 µM
Kd [6]: 0.402 µM
Ki [2]: > 1000 µM

N[C@@H](CNC(=O)NCc1cccc(C(=O)O)c1)C(=O)O
IC50 [5]: > 1000 µM

N[C@@H](Cn1ccc(=O)n(Cc2cccc(C(=O)O)c2)c1=O)C(=O)O
Kd [6]: 49.1 µM
Ki [2]: > 1000 µM

N[C@@H](Cn1ccc(=O)n(CC(=O)O)c1=O)C(=O)O
IC50 [5]: 287 µM
Ki [3]: 195 µM

N[C@@H](Cn1cc([N+](=O)[O-])c(=O)n(CCC(=O)O)c1=O)C(=O)O
IC50 [5]: 79.9 µM
Ki [2]: > 100 µM

N[C@H](Cn1ccc(=O)n(CCCC(=O)O)c1=O)C(=O)O
Activity [7]: 22.8%
Ki [3]: 149 µM
Ki [4]: > 500 µM

N[C@@H](Cn1cc(I)c(=O)n(CCC(=O)O)c1=O)C(=O)O
IC50 [5]: 13.7 µM
Kd [6]: 8.17 µM
Ki [3]: 5 µM
Ki [2]: > 100 µM
Ki [4]: 52.7 µM

N[C@@H](Cn1ccc(=O)n(Cc2ccc(C(=O)O)cc2)c1=O)C(=O)O
Kd [6]: 9.25 µM
Ki [2]: > 100 µM

C=C(C)[C@H]1CN[C@H](C(=O)O)[C@H]1CC(=O)O
Bmax [8]: 1.53 pmol/mg

NC(Cn1ccc(=O)n(Cc2ccccc2C(=O)O)c1=O)C(=O)O (racemic)
Kb [9]: 0.6 µM
Kb [10]: 1 µM
IC50 [5]: 97.6 µM
Kd [6]: 1.09 µM
Ki [2]: > 1000 µM
Kb [11]: 0.8 µM

— ChEMBL document CHEMBL1141230, “Synthesis and pharmacology of willardiine derivatives acting as antagonists of kainate receptors” (J Med Chem, 2005)
